What is called GI50 is the concentration at which growth is held to half of that of the control. Lower therefore signals more potent growth inhibition.

Structures are written as SMILES. In brackets after ≈: the same amount, converted by molar mass.

In one test the test system is SF-268. In words: Cytotoxicity against human SF268 cells after 48 hrs by sulforhodamine B assay. It counts as functional. As to conditions: SF-268, 48 h. In short, it runs like this:
(§1)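 Human tumor lines exposed to compound for 48 h, then fixed with trichloroacetic acid and stained with sulforhodamine B (NCI standard protocol); optical density read on a microplate reader. GI50 is the concentration giving a 50% reduction in net protein increase, calculated from optical density data.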
For orientation: The SRB assay estimates cell density from bound dye.

The test system of another test is P388. Put plainly: Cytotoxicity against mouse P388 cells after 48 hrs by Coulter particle counting. The note with it: P388, 48 h, read-out: ED50 (the source's name).
The next test has as its system NCI-H460. In words: Cytotoxicity against human NCI-H460 cells after 48 hrs by sulforhodamine B assay. It counts as functional. As to conditions: NCI-H460, 48 h. The procedure, abridged: as §1
A further test concerns MCF7. In words: Cytotoxicity against human MCF7 cells after 48 hrs by sulforhodamine B assay. The format is functional. As to conditions: MCF7, 48 h. The procedure, abridged: as §1
The test system of another test is KM-20L2. In words: Cytotoxicity against human KM20L2 cells after 48 hrs by sulforhodamine B assay. It counts as functional. As to conditions: KM-20L2, 48 h. The procedure, abridged:
as §1

Another test relates to BXPC-3. Put plainly: Cytotoxicity against human BxPC3 cells after 48 hrs by sulforhodamine B assay. It counts as functional. As to conditions: BXPC-3, 48 h. The procedure, abridged: as §1
The subject of another test is DU-145. In words: Cytotoxicity against human DU145 cells after 48 hrs by sulforhodamine B assay. As to conditions: DU-145, 48 h. It counts as functional. In short, it runs like this: as §1

With `COc1ccc(/C=C\c2cc(Br)c(OC)c(OC)c2)cc1OP(=O)([O-])[O-].[K+].[K+]`, the 50% growth inhibitory concentration (GI50) in the test with SF-268 came to 0.0032 µg/mL; in the test on NCI-H460, 0.0029 µg/mL; in the test with MCF7, 3.5 ng/mL; in the test with KM-20L2 it was 0.24 µg/mL; with BXPC-3, 0.2 µg/mL; with DU-145, 0.0028 µg/mL. Also, the EC50 in the test with P388 was less than 0.01 µg/mL.

Turning to `COc1ccc(/C=C\c2cc(F)c(OC)c(OC)c2)cc1OP(=O)([O-])[O-].[Li+].[Li+]`, the concentration for 50% growth inhibition (GI50) in the test on SF-268 was 0.004 µg/mL; in the test with NCI-H460 it was 0.0039 µg/mL; in the test on MCF7, 3.8 ng/mL; in the test on KM-20L2 it was greater than 1 µg/mL; with BXPC-3, 0.49 µg/mL; in the test on DU-145, 0.0043 µg/mL. Moreover, the EC50 in the test on P388 worked out at 0.019 µg/mL.

Consider `COc1ccc(/C=C\c2cc(Br)c(OC)c(OC)c2)cc1OP(=O)([O-])[O-].[Cs+].[Cs+]`, for which the GI50 with SF-268 came out at 0.0064 µg/mL; in the test on NCI-H460 it was 0.0066 µg/mL; with MCF7, 4.4 ng/mL; in the test on KM-20L2 it was 0.48 µg/mL; in the test with BXPC-3, 0.15 µg/mL; in the test with DU-145, 0.0079 µg/mL. The EC50 with P388 is less than 0.01 µg/mL.

As to `COc1ccc(/C=C\c2cc(Br)c(OC)c(OC)c2)cc1OP(=O)([O-])[O-].[Li+].[Li+]`, the GI50 was 0.003 µg/mL in the test with SF-268; 0.0026 µg/mL in the test on NCI-H460; 3.9 ng/mL with MCF7; 0.11 µg/mL in the test on KM-20L2; 0.13 µg/mL in the test with BXPC-3; 0.0066 µg/mL with DU-145. Moreover, in the test with P388, the EC50 was less than 0.01 µg/mL.

In the case of `COc1ccc(/C=C\c2cc(Br)c(OC)c(OC)c2)cc1OP(=O)([O-])[O-].[Rb+].[Rb+]`, the GI50 is 0.023 µg/mL in the test with SF-268; 0.041 µg/mL in the test on NCI-H460; 43 ng/mL in the test on MCF7; 2.6 µg/mL in the test with KM-20L2; 0.56 µg/mL with BXPC-3; 0.042 µg/mL in the test with DU-145. Further, the EC50 in the test with P388 was less than 0.01 µg/mL.

For the molecule `COc1ccc(/C=C\c2cc(Br)c(OC)c(OC)c2)cc1OP(=O)([O-])[O-].[Ca+2]`, the GI50 was 0.0022 µg/mL with SF-268; 0.0068 µg/mL in the test with NCI-H460; 2.2 ng/mL with MCF7; 0.37 µg/mL with KM-20L2; less than 0.001 µg/mL in the test on BXPC-3; 0.0063 µg/mL in the test with DU-145. Further, the EC50 with P388 amounted to 0.288 µg/mL.

As to `COc1ccc(/C=C\c2cc(N)c(OC)c(OC)c2)cc1N`, the GI50 was 0.076 µg/mL (≈ 0.253 µM) in the test with SF-268; 0.014 µg/mL (≈ 0.0466 µM) in the test on NCI-H460; less than 10 ng/mL with MCF7; 0.03 µg/mL (≈ 0.0999 µM) with KM-20L2; 0.053 µg/mL (≈ 0.176 µM) with BXPC-3; 0.044 µg/mL (≈ 0.146 µM) in the test on DU-145. Besides, the EC50 in the test on P388 turned out to be 0.036 µg/mL (≈ 0.12 µM).

`COc1ccc(/C=C/c2cc(O)c(OC)c(OC)c2)cc1[N+](=O)[O-]`: the GI50 came to 0.41 µg/mL (≈ 1.24 µM) in the test with SF-268; 0.25 µg/mL (≈ 0.755 µM) in the test on NCI-H460; 560 ng/mL (≈ 1.69 µM) in the test with MCF7; 1.2 µg/mL (≈ 3.62 µM) in the test with KM-20L2; 1.1 µg/mL (≈ 3.32 µM) in the test with BXPC-3; 0.36 µg/mL (≈ 1.09 µM) in the test with DU-145. Also, the EC50 in the test on P388 came out at 0.224 µg/mL (≈ 0.676 µM).

Consider `COc1ccc(/C=C/c2cc(OC)c(OC)c(O[Si](C)(C)C(C)(C)C)c2)cc1[N+](=O)[O-]`, for which the GI50 was 4.1 µg/mL (≈ 9.2 µM) in the test with SF-268; 2.9 µg/mL (≈ 6.51 µM) with NCI-H460; 3200 ng/mL (≈ 7.18 µM) in the test on MCF7; greater than 10 µg/mL in the test on KM-20L2; greater than 10 µg/mL in the test with BXPC-3; 2.8 µg/mL (≈ 6.28 µM) in the test on DU-145. For the same molecule, the EC50 in the test with P388 came to 2.22 µg/mL (≈ 4.98 µM).

Turning to `COc1ccc(/C=C\c2cc(OC)c(OC)c([N+](=O)[O-])c2)cc1[N+](=O)[O-]`, the GI50 turned out to be 0.59 µg/mL (≈ 1.64 µM) in the test on SF-268; 0.24 µg/mL (≈ 0.666 µM) in the test with NCI-H460; 370 ng/mL (≈ 1.03 µM) in the test with MCF7; 0.27 µg/mL (≈ 0.749 µM) in the test with KM-20L2; 0.39 µg/mL (≈ 1.08 µM) in the test with BXPC-3; 0.34 µg/mL (≈ 0.944 µM) with DU-145. In the test on P388, the EC50 was greater than 10 µg/mL.

As to `COc1ccc(/C=C\c2cc(OC)c(OC)c(OC)c2)c(O)c1O` [COMBRETASTATIN A-1], the EC50 in the test with P388 was determined as 0.251 µg/mL (≈ 0.755 µM). The GI50 in the test with NCI-H460 turned out to be 0.74 µg/mL (≈ 2.23 µM); in the test with KM-20L2, 0.061 µg/mL (≈ 0.184 µM); with BXPC-3 it was 4.4 µg/mL (≈ 13.2 µM); in the test on DU-145, 0.17 µg/mL (≈ 0.512 µM).

As to `COc1ccc(/C=C\c2cc(OC)c(OC)c(OC)c2)cc1OP(=O)([O-])[O-].[Na+].[Na+]` [FOSBRETABULIN DISODIUM], the GI50 was determined as 0.036 µg/mL with SF-268, 0.029 µg/mL in the test with NCI-H460 and 0.034 µg/mL in the test with KM-20L2. The EC50 with P388 is 0.0004 µg/mL.

Values taken from ChEMBL document CHEMBL1151261, “Antineoplastic agents. 509: synthesis of fluorcombstatin phosphate and related 3-halostilbenes(1)” (J Nat Prod, 2005).
